Published values collected from several papers.
Protocols differ between the studies behind these lines.
Target: Serine/threonine-protein kinase RIO3 (RIOK3, Homo sapiens, UniProt O14730)
One construct used (O14730 1-519): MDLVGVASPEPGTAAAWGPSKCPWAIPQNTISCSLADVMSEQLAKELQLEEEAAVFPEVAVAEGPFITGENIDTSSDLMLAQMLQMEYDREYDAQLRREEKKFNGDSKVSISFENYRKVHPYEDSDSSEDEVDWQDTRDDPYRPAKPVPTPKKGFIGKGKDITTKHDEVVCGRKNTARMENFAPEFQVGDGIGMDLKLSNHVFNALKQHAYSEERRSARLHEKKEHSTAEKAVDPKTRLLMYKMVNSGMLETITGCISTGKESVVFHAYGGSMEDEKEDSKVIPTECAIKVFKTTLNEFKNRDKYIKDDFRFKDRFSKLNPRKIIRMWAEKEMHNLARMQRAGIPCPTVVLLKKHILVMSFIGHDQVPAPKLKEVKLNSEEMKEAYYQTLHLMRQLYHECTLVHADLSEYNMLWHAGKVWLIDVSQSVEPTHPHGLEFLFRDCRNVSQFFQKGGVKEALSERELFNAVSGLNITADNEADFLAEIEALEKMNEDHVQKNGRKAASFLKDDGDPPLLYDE

With `Cc1cnn2ncc(-c3ccnc(N(C)C)n3)c2c1` the remaining binding was 100% (binding; 1 µM).
The remaining binding of `Nc1ncc2c(n1)-c1c([nH]c3ccc(C#CC4CC4)cc13)CCCC2` is reported as 75% (binding; competition with immobilised ligand; 1 µM).
With `C[C@@H](c1ccc(-n2cnc3c(N)ncnc32)cc1)N1CCc2nn(C)c(Cc3ccccc3)c2C1=O` the remaining binding was 76% (binding; competition with immobilised ligand; 0.1 µM).
For `CNC(=O)[C@@H]1CC[C@@H](n2c(-c3ccc4cnccc4c3)nc3ccc(C(=O)NCc4cccc(C(N)=O)c4)cc32)C1`, the remaining binding was 88% (binding; competition with immobilised ligand; 1 µM).
The remaining binding of `Cc1cc(NC(=O)c2cccc(S(F)(F)(F)(F)F)c2)cc(-n2ccn3nc(-c4cccnc4)cc23)c1` is reported as 85.9% (cell-free assay; competition with immobilised ligand; 1 µM).
The remaining binding of `O=C(Nc1c[nH]nc1C(=O)NC1CCNCC1)c1cc(F)cc(F)c1` is reported as 100% (binding; competition with immobilised ligand; 1 µM).
For `CNC(=O)c1ccc(Nc2ncc(C(F)(F)F)c(NCc3nccnc3N(C)S(C)(=O)=O)n2)cc1`, the remaining binding was 55% (cell-free assay; competition with immobilised ligand; 0.1 µM).
With `COc1ccnn2ncc(-c3ccnc(N(C)C)n3)c12` the remaining binding was 100% (binding; 1 µM).
With `CCS(=O)(=O)c1cc2cc(C[C@](O)(CC(C)(C)c3ccc(F)cc3C(N)=O)C(F)(F)F)[nH]c2cn1` the remaining binding was 91% (cell-free assay; competition with immobilised ligand; 1 µM).
`O=C(NCCCN1CCOCC1)c1ccc(Nc2nccc(-c3cc4ccccc4s3)n2)cc1` gave a remaining binding of 1.7% (binding; competition with immobilised ligand; 1 µM).
The remaining binding of `CCCOc1ccc([C@H]2[C@H](C(=O)O)[C@@H](c3ccc4c(c3)OCO4)CN2CC(=O)Nc2c(CC)cccc2CC)cc1` is reported as 100% (cell-free assay; competition with immobilised ligand; 1 µM).
For `CN(C)c1nccc(-c2cnn3ncccc23)n1`, the remaining binding was 100% (binding; 1 µM).
With `COc1cnc(Nc2cccc(S(N)(=O)=O)c2)nc1N1CCN(c2ccccc2)C(=O)C1` the remaining binding was 57% (binding; competition with immobilised ligand; 1 µM).
With `C[C@@H]1CCN(c2nccc(-c3cnn4ncccc34)n2)C1` the remaining binding was 100% (binding; 1 µM).
`O=C(c1ccc(Nc2ncc(Cl)c(-c3ccc(Cl)s3)n2)cc1)N1CCC(N2CCCC2)CC1` gave a remaining binding of 0% (binding; competition with immobilised ligand; 1 µM).
`CN(CCCC(F)(F)F)c1nccc(-c2cnn3ncccc23)n1` gave a remaining binding of 100% (binding; 1 µM).
`CC(=O)N1CCC(c2ccc(C(=O)NC(=N)N)cc2C(F)(F)F)CC1` gave a remaining binding of 100% (cell-free assay; competition with immobilised ligand; 1 µM).
For `N[C@H]1CCN(c2nccc(-c3cnn4ncccc34)n2)C1`, the remaining binding was 81% (binding; 1 µM).
`C=CC(=O)N1CCC(C(=O)NCC(=O)N2CCN(c3nc(-c4cnc(N)nc4C(F)F)nc(N4CCOCC4)n3)CC2)CC1` gave a remaining binding of 100% (binding; competition with immobilised ligand; 1 µM).
`c1cnn2ncc(-c3ccnc(N4CCC45COC5)n3)c2c1` has a remaining binding of 93% (binding; 1 µM).
The remaining binding of `CO[C@@H](C)c1c(Nc2ccc([C@H](N(C)C(=O)C3CCS(=O)(=O)CC3)C(F)(F)F)cc2)cnc2cc(Cl)nn12` is reported as 82% (cell-free assay; competition with immobilised ligand; 1 µM).
With `O=C(c1ccc(Nc2ncc(Cl)c(-c3cc4ccccc4s3)n2)cc1)N1CCC(N2CCCC2)CC1` the remaining binding was 0% (binding; competition with immobilised ligand; 1 µM).
